Bioassay records: PubChem, several laboratories
Only some compounds are listed: those with a hit (about 3.7% of all), similar ones and a draw of the others.
MT stabilizer = microtubule stabilization, imaging screen; HeLa tubulin immunostaining HCS, 24 h; share of cells brighter than vehicle mean+2SD; % tubulin-high responders, % at 10 µM; 200,000 tested, 0.83% active; AID 2205;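 active = plate Z-score above 3 for both tubulin-high and condensed-nucleus cell shares, with cell loss under 80%, at 10 µM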;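 also: anti alpha tubulin signal scored within the nucleus-defined area of each cell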
Redox H2O2 prof = compounds producing H2O2 with reducing agent – biochemical, NIH compound library profiling, artefact control for MLSCN library redox annotation, primary screen. DTT-dependent redox cycling H2O2, phenol red/HRP absorbance; 100% = 100 µM peroxide control, 0% = buffer. activation, % at 10 µM. 200,000 tested, 0.03% active. AID 878;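 active = activation of at least 50% relative to the plate's high and low controls in the primary single-dose screen; inactive = activation below 50%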;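 also: compound incubated with DTT at 0.8 mM final as the reducing agent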
ROMK primary = modulates human ROMK potassium channel activity; P48048; Tet-inducible ROMK, thallium flux fluorescence; actives lie on both sides; 130,000 tested, 2% active; B-score at 10 µM; AID 1918;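 active = signal ratio slope over the read window, or its plate-corrected B-score, at least 3 SD from the plate mean, either direction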;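 also: B-score of the F/F0 ratio slope over 7 to 12 s after thallium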
bCat nuc transl = modulators of beta-catenin nuclear translocation | HeLa beta-catenin nuclear translocation, immunofluorescence imaging | nuclear translocation activity, % at 5 µM | 190,000 tested, 0.3% active | AID 1665;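 active = nuclear translocation activity above 50% at 5 µM, with a well cell count of 50 or more; inconclusive = wells under 50 cells across six images, flagged as toxic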;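 also: per-cell ratio of nuclear to cytoplasmic median beta-catenin stain intensity; plate controls were DMSO negative control for no effect and GSK-3 inhibitor IX positive control for full effect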
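Read-out: Nuclear/cytoplasmic beta-catenin signal ratio, % activation | Assay system: Human HeLa cell line | Times: 24 h compound exposure at 37°C, 5% CO2 | Signal: Fluorescence imaging of beta-catenin antibody stain plus DAPI | Dosing: 5 µM primary, 0.02–20 µM confirmation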
Cl transport mod = KCC2 (human) Cl- transport modulation; Q9H2X9; KCC2 cells, thallium flux FluoZin-2 fluorescence; B-score of Tl+ flux slope (higher = more flux/activation; lower = inhibition) at 10 µM; 190,000 tested, 2.2% active; AID 1456;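 active = thallium flux slope and its plate-corrected score both differing from the plate sample mean at a set confidence after two filtering rounds, in either direction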;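 also: slope of fluorescence scaled to starting intensity during 10 to 20 s after thallium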
Target sequence (Q9H2X9 whole entry, looked up): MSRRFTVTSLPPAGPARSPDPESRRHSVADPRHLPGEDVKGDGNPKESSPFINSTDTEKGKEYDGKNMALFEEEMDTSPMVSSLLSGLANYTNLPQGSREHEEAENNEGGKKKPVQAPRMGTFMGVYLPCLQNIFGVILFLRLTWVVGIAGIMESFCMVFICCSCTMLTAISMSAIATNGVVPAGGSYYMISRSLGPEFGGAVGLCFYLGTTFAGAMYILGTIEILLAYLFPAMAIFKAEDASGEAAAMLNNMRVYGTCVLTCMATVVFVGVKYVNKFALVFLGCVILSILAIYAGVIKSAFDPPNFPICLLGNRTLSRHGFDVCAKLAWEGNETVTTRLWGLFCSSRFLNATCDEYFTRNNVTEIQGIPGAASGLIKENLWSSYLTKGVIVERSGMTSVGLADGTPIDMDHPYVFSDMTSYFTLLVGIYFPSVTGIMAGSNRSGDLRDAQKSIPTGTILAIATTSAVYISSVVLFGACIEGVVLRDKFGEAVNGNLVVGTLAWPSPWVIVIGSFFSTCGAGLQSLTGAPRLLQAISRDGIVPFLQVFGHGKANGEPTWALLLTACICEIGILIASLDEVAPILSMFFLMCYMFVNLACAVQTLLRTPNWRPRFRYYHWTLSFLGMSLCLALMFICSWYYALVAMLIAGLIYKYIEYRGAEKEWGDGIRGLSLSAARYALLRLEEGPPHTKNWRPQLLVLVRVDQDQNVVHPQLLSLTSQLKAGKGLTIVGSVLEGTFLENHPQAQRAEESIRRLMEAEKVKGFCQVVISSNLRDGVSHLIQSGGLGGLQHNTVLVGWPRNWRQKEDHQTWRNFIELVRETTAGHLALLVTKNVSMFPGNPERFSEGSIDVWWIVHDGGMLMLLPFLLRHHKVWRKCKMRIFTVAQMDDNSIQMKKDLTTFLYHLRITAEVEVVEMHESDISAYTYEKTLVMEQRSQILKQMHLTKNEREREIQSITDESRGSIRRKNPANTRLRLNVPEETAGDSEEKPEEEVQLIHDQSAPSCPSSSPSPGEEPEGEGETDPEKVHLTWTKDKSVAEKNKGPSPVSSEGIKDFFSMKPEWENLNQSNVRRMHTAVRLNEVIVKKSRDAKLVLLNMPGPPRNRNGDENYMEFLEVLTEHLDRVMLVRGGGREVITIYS
KCC2 secondary = KCC2 (human) modulation, secondary assay; HEK293-KCC2, thallium flux, FluoZin2 fluorescence; stronger effect = higher value; AID 1713; normalised thallium flux (F/F0 slope) at 10 µM; shares compounds with Cl transport mod; 3,700 tested, 15% active;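 active = thallium flux slope above the same plate's solvent-only control mean plus 3 SD; inconclusive = the two replicate wells disagree; inactive = no significant difference from solvent-only control wells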
KCC2 bumet counter = bumetanide-insensitive thallium flux in KCC2 cells with ouabain, counter-screen. AID 1714. shares compounds with Cl transport mod. HEK293-KCC2 + bumetanide/ouabain, thallium flux FluoZin2; stronger effect = higher value. 3,700 tested, 49% active. normalized thallium flux at 10 µM;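 active = thallium entry rate above the same plate's blocked-transporter control wells by more than 3 SD; inconclusive = the two repeat wells disagree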;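 also: raw slope of fluorescence over initial fluorescence between 10 and 20 s after thallium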
KCC2 sec2 = KCC2 (human) modulation, second secondary assay | shares compounds with Cl transport mod | HEK293-KCC2, thallium flux FluoZin2 fluorescence; actives lie on both sides; F/F0 rise rate, 10–20 s post-thallium | normalized thallium flux at 10 µM | 3,700 tested, 23% active;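 active = thallium flux slope more than 3 SD above or below the plate's solvent-only control mean, mostly below; inconclusive = the two repeat wells disagreed; inactive = no significant shift from solvent-only controls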;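 also: raw slope with 0.1% DMSO as baseline and bumetanide as block control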
HEK counter1 = parental HEK flux effect, counter-screen; HEK293 parental cells, thallium flux FluoZin2, ouabain; baseline-ratio fluorescence slope, 10–20 s after thallium; shares compounds with Cl transport mod; 3,700 tested, 46% active; thallium flux rate (normalised fluorescence) at 10 µM;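 active = thallium flux rate significantly above the same plate's solvent-only control wells, beyond their mean plus 3 SD; inconclusive = the two replicate wells gave conflicting results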
KCC2 retest ouab = modulates human KCC2 on retest with ouabain. shares compounds with Cl transport mod. raw Tl+ flux slope (below DMSO = inhibition, above = activation) at 10 µM. HEK293-KCC2, thallium flux FluoZin2 fluorescence; bidirectional: low = inhibitor, high = activator. AID 1717. 3,700 tested, 48% active;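 active = thallium flux slope beyond 3 SD from same-plate DMSO control mean in most replicates, usually higher, sometimes lower; inconclusive = repeat tests gave conflicting results; inactive = no significant difference from controls in most replicates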;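 also: slope of initial-normalized fluorescence between seconds 10 and 20 after thallium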
HEK293 Tl flux2 = counter-screen for KCC2 modulators: effect in parental HEK293 cells; 3,700 tested, 33% active; thallium flux FluoZin-2 fluorescence slope; thallium flux slope at 10 µM; shares compounds with Cl transport mod;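 active = thallium flux slope above the same plate's solvent-control mean plus 3 SD in both duplicate wells; inconclusive = duplicate wells that disagreed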;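 also: run without ouabain in cells lacking the KCC2 cotransporter; slope of fluorescence scaled to its starting value between 10 and 20 s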
Starred values were filed as active, the others as inactive; u = inconclusive; x = not tested or not shown.

SMILES | MT stabilizer | Redox H2O2 prof | ROMK primary | bCat nuc transl | Cl transport mod | KCC2 secondary | KCC2 bumet counter | KCC2 sec2 | HEK counter1 | KCC2 retest ouab | HEK293 Tl flux2
Cc1cc(C)n(-c2nnc(NC34CC5CC(CC(C5)C3)C4)nn2)n1 | 3.4 | -0.2 | x | x | 0.0655 | x | x | x | x | x | x
CN(C(=O)CN(c1ccccc1)S(=O)(=O)c1ccc(F)cc1)C1CCS(=O)(=O)C1 (configuration not stated) | x | x | x | 0.9 | 1.92 | x | x | x | x | x | x
c1ccc(-c2csc(Cc3nnc4n3CCCCC4)n2)cc1 | 2.8 | 0.6 | x | -1.6 | -1.8 | 0.00614 | 0.00558 | 0.0274 | 0.00651 | 0.014* | 0.00958
O=C(NC(=S)N1CCCc2ccccc21)c1ccco1 | 5.9 | 0.0 | x | -1.4 | 3.32 | x | x | x | x | x | x
O=C(CSc1ccc(-c2ccccc2)nn1)N1CCCCC1 | 1.7 | -0.7 | 2.12 | 1.2 | -0.321 | x | x | x | x | x | x
COc1ccc(C(=O)NN(C)c2nc(-c3ccccc3)nnc2C(F)(F)F)cc1 | 2.8 | -5.7 | -0.198 | 0.6 | x | x | x | x | x | x | x
O=C(O)C(Cc1ccccc1)N1C(=O)/C(=C/c2ccccc2)SC1=S (configuration not stated) | 3.9 | 0.0 | -0.842 | 0.6 | -2.11 | x | x | x | x | x | x
C(=N\Nc1nc(-c2ccccc2)cs1)/c1cccnc1 | 2.8 | 0.6 | x | 0.0 | -3.61* | 0.00563 | 0.00507 | 0.0248* | 0.0072 | 0.0156* | 0.01
Cc1cccc(NS(=O)(=O)c2cc(C(=O)NCCC3=CCCCC3)ccc2Cl)c1 | 3.0 | 0.4 | -0.24 | -1.8 | 0.0514 | x | x | x | x | x | x
Cc1onc(C(=O)Nc2c(C)n(C)n(-c3ccccc3)c2=O)c1[N+](=O)[O-] | x | x | x | -1.9 | 1.16 | x | x | x | x | x | x
Cc1ccc(OCC(=O)Nc2cnn(CCCC(=O)O)c2)c([N+](=O)[O-])c1 | 4.3 | 0.8 | 0.91 | -0.5 | -0.0993 | x | x | x | x | x | x
CCOC(=O)c1c(NC(=O)Cn2nc(C(=O)O)c3ccccc3c2=O)sc(CC)c1C | 5.8 | 9.8 | 0.146 | -3.7 | 0.0841 | x | x | x | x | x | x
CN(Cc1ccccc1)C(=O)c1nn2cccnc2c1Cl | 2.5 | -0.2 | 0.519 | 0.3 | -0.708 | x | x | x | x | x | x
O=C(NCc1ccccc1C(F)(F)F)C1CC(c2cccc(F)c2)=NO1 (configuration not stated) | x | x | x | -1.5 | -2.66* | 0.00737 | 0.00456 | 0.0272 | 0.00687 | 0.0181 | 0.00894
Cc1noc(C)c1COC(=O)c1cnc(Cl)c(Cl)c1 | 2.5 | -0.2 | -0.759 | -2.4 | -1.56 | x | x | x | x | x | x
Cc1onc(-c2ccccc2Cl)c1C(=O)NC(=S)Nc1ccc(C(C)C)cc1 | x | x | x | -1.3 | 9.94* | 0.00762 | 0.0133* | 0.029 | 0.0143* | u | 0.0128*
O=C(NCc1nc(-c2ccccc2)cs1)c1ccccc1 | 2.6 | -1.5 | -1.99 | -2.1 | -4.27* | 0.00682 | u | 0.0219* | 0.0076 | u | 0.0115
CCOC(=O)c1ccc(NC(=O)COC(=O)Cc2csc(-c3ccccc3)n2)cc1 | 2.2 | 0.1 | x | -0.3 | -4.88* | 0.00609* | 0.0154* | u | 0.0114* | 0.0164* | 0.0108
